ChEMBL document CHEMBL3739273, “Synthesis, biological activity evaluation and molecular docking studies of novel coumarin substituted thiazolyl-3-aryl-pyrazole-4-carbaldehydes” (Bioorg Med Chem Lett, 2015)
≈ marks a conversion by molar mass, not a printed value. Calls of active or inactive are those of the source. No cut-off for these calls is given here.

How the values were obtained:
[1] = system: Escherichia coli; assay: Bactericidal activity against Escherichia coli ATCC 8739 after 24 hrs; assay type: functional; settings: ATCC 8739, 24 h, read-out: MBC99.9
Method in brief: (§1)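 MBC determined by a standard MBC protocol alongside the MIC, with values in µg/mL. Gentamycin sulfate and ampicillin were the references.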

[2] = system: HeLa; assay: Anticancer activity against human HeLa cells assessed as cell viability at 10 uM after 48 hrs by MTT assay; assay type: functional, cell-based
[3] = system: Klebsiella pneumoniae; assay: Antibacterial activity against Klebsiella pneumoniae ATCC 43816 after 24 hrs by microtiter plate method; assay type: functional; settings: ATCC 43816, 24 h
Method in brief: (§2)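 Test concentrations reported in µg/mL. Gentamycin sulfate and ampicillin were the reference drugs.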

[4] = biological target: T1, Cytochrome P450 2A6 (Homo sapiens, UniProt P11509); assay: Inhibition of human microsomal CYP2A6; assay type: ADME
T1 sequence (P11509 whole entry): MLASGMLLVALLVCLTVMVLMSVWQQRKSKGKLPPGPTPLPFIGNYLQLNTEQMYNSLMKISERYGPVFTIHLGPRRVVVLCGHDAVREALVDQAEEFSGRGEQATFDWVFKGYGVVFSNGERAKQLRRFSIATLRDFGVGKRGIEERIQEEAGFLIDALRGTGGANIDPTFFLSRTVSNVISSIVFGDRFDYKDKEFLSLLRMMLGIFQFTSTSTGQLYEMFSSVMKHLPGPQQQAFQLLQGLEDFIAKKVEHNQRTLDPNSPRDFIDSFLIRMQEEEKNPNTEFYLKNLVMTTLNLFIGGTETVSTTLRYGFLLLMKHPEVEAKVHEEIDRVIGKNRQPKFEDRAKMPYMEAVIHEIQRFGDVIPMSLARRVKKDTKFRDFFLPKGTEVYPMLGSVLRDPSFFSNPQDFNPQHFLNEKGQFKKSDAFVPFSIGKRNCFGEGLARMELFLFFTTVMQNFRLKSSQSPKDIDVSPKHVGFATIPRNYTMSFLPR

[5] = system: Proteus vulgaris; assay: Antibacterial activity against Proteus vulgaris ATCC 13315 after 24 hrs by microtiter plate method; assay type: functional; settings: ATCC 13315, 24 h; method in brief: as §2
[6] = system: Bacillus cereus; assay: Bactericidal activity against Bacillus cereus ATCC 14579 after 24 hrs; assay type: functional; settings: ATCC 14579, 24 h, read-out: MBC99.9; method in brief: as §1
[7] = system: MCF7; assay: Anticancer activity against human MCF7 cells assessed as cell viability after 48 hrs by MTT assay; assay type: functional, cell-based; settings: MCF7, 48 h
Method in brief: (§3)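 MTT cytotoxicity assay in human DU-145 prostate, MCF-7 breast and HeLa cervical cancer cell lines. Doxorubicin was the reference drug.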

[8] = system: Bacillus cereus; assay: Antibacterial activity against Bacillus cereus ATCC 14579 after 24 hrs by microtiter plate method; assay type: functional; settings: ATCC 14579, 24 h; method in brief: as §2
[9] = system: Escherichia coli; assay: Antibacterial activity against Escherichia coli ATCC 8739 assessed as growth inhibition at 100 ug/ml after 24 hrs by agar well diffusion method; assay type: functional; settings: for zone of inhibition at 100 µg/mL: ATCC 8739, 24 h, read-out: IZ
Method in brief: (§4)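 Agar well diffusion. Compounds were tested at 10, 20, 100, 200 and 300 µg/mL, and the zone of inhibition was measured in mm. Gentamycin sulfate was the reference drug.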

[10] = system: Klebsiella pneumoniae; assay: Bactericidal activity against Klebsiella pneumoniae ATCC 43816 after 24 hrs; assay type: functional; settings: ATCC 43816, 24 h, read-out: MBC99.9; method in brief: as §1
[11] = system: HeLa; assay: Anticancer activity against human HeLa cells assessed as cell viability after 48 hrs by MTT assay; assay type: functional, cell-based; method in brief: as §3
[12] = system: Proteus vulgaris; assay: Antibacterial activity against Proteus vulgaris ATCC 13315 assessed as growth inhibition at 100 ug/ml after 24 hrs by agar well diffusion method; assay type: functional; settings: for zone of inhibition at 100 µg/mL: ATCC 13315, 24 h, read-out: IZ; method in brief: as §4
[13] = system: Staphylococcus aureus; assay: Antibacterial activity against methicillin-resistant Staphylococcus aureus NCTC 13616 after 24 hrs by microtiter plate method; assay type: functional; settings: NCTC 13616, 24 h
[14] = system: Klebsiella pneumoniae; assay: Antibacterial activity against Klebsiella pneumoniae ATCC 43816 assessed as growth inhibition at 100 ug/ml after 24 hrs by agar well diffusion method; assay type: functional; settings: for zone of inhibition at 100 µg/mL: ATCC 43816, 24 h, read-out: IZ; method in brief: as §4
[15] = system: Staphylococcus aureus; assay: Bactericidal activity against methicillin-resistant Staphylococcus aureus NCTC 13616 after 24 hrs; assay type: functional; settings: NCTC 13616, 24 h, read-out: MBC99.9
Method in brief: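 MBC determined by a standard MBC protocol run alongside the MIC determination. Gentamycin sulfate and ampicillin served as reference drugs.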

[16] = Anticancer activity against human DU145 cells assessed as cell viability after 48 hrs by MTT assay; assay type: functional, cell-based; settings: DU-145, 48 h; method in brief: as §3
[17] = system: Bacillus spizizenii; assay: Bactericidal activity against Bacillus subtilis ATCC 6633 after 24 hrs; assay type: functional; settings: ATCC 6633, 24 h, read-out: MBC99.9; method in brief: as §1
[18] = system: Bacillus spizizenii; assay: Antibacterial activity against Bacillus subtilis ATCC 6633 after 24 hrs by microtiter plate method; assay type: functional; settings: ATCC 6633, 24 h; method in brief: as §2
[19] = n-Octanol-phosphate buffer partition coefficient, log P of the compound at pH 7.4 after 30 mins by shake flask method; assay type: physicochemical
Method in brief: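 Shake-flask partition between n-octanol and 50 mM phosphate buffer, pH 7.4. P calculated and expressed as logP.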

[20] = system: Staphylococcus aureus; assay: Antibacterial activity against methicillin-resistant Staphylococcus aureus NCTC 13616 assessed as growth inhibition at 100 ug/ml after 24 hrs by agar well diffusion method; assay type: functional, organism-based
Method in brief: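 Agar well diffusion assay with compounds applied to wells at several concentrations, including the 100 level reported here. The zone of inhibition was measured in mm. Gentamycin sulfate was the standard drug.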

[21] = system: Escherichia coli; assay: Antibacterial activity against Escherichia coli ATCC 8739 after 24 hrs by microtiter plate method; assay type: functional; settings: ATCC 8739, 24 h; method in brief: as §2
[22] = system: Proteus vulgaris; assay: Bactericidal activity against Proteus vulgaris ATCC 13315 after 24 hrs; assay type: functional; settings: ATCC 13315, 24 h, read-out: MBC99.9; method in brief: as §1
[23] = system: Bacillus cereus; assay: Antibacterial activity against Bacillus cereus ATCC 14579 assessed as growth inhibition at 100 ug/ml after 24 hrs by agar well diffusion method; assay type: functional; method in brief: as §4
[24] = system: HeLa; assay: Induction of apoptosis in human HeLa cell assessed as nuclear condensation after 24 hrs by Hoechst 33258 staining based fluorescence microscopic analysis; assay type: functional
Method in brief: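 HeLa cells treated at 10 µM for 24 h, washed with PBS, then stained with Hoechst 33258 ([…]) for 20 min. Chromatin condensation imaged by fluorescence microscopy with a DAPI filter.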

[25] = system: Bacillus spizizenii; assay: Antibacterial activity against Bacillus subtilis ATCC 6633 assessed as growth inhibition at 100 ug/ml after 24 hrs by agar well diffusion method; assay type: functional, organism-based; method in brief: as §4

SMILES	MBC [1] [µg/mL]	MIC [3] [µg/mL]	Ki [4] [µM]	MIC [5] [µg/mL]	MBC [6] [µg/mL]	IC50 [7] [µM]	MIC [8] [µg/mL]	MBC [10] [µg/mL]	IC50 [11] [µM]	MIC [13] [µg/mL]	MBC [15] [µg/mL]	IC50 [16] [µM]	MBC [17] [µg/mL]	MIC [18] [µg/mL]	logD at 0.5 h [19]	growth inhibition (GI) [20]	MIC [21] [µg/mL]	MBC [22] [µg/mL]	growth inhibition (GI) [23]	growth inhibition (GI) [25]	also measured
Cc1ccc(-c2nn(-c3nc(-c4cc5cc(Cl)cc(Cl)c5oc4=O)cs3)cc2C=O)cc1	150 (≈ 311 µM)	101 (≈ 209 µM)	0.00257	105 (≈ 218 µM)	150 (≈ 311 µM)	14.6	100 (≈ 208 µM)	150 (≈ 311 µM)	5.75	116 (≈ 240 µM)	230 (≈ 477 µM)	14.7	145 (≈ 301 µM)	98.2 (≈ 204 µM)	3.6	Active	101 (≈ 210 µM)	210 (≈ 435 µM)	Active	Active	growth inhibition (GI) [2]: Active; zone of inhibition at 100 µg/mL [9]: 18 mm; zone of inhibition at 100 µg/mL [12]: 18 mm; zone of inhibition at 100 µg/mL [14]: 20 mm; Activity [24]: Active
Cc1ccc(-c2nn(-c3nc(-c4cc5cc(Br)cc(Br)c5oc4=O)cs3)cc2C=O)cc1	130 (≈ 228 µM)	79.1 (≈ 138 µM)	0.00173	101 (≈ 176 µM)	110 (≈ 193 µM)	24.5	72.8 (≈ 127 µM)	115 (≈ 201 µM)	6.25	106 (≈ 185 µM)	175 (≈ 306 µM)	10.8	150 (≈ 263 µM)	92.4 (≈ 162 µM)	3.34	Active	86.5 (≈ 151 µM)	150 (≈ 263 µM)	Active	Active	zone of inhibition at 100 µg/mL [9]: 22 mm; zone of inhibition at 100 µg/mL [12]: 20 mm; zone of inhibition at 100 µg/mL [14]: 24 mm; Activity [24]: Active
O=Cc1cn(-c2nc(-c3cc4cc(Br)ccc4oc3=O)cs2)nc1-c1ccccc1	240 (≈ 502 µM)	117 (≈ 244 µM)	0.00602	124 (≈ 259 µM)	260 (≈ 544 µM)	18.2	129 (≈ 270 µM)	175 (≈ 366 µM)	11	116 (≈ 243 µM)	175 (≈ 366 µM)	35	250 (≈ 523 µM)	125 (≈ 261 µM)	3.3	Active	118 (≈ 247 µM)	250 (≈ 523 µM)	Active	Active	growth inhibition (GI) [9]: Active; growth inhibition (GI) [12]: Active; growth inhibition (GI) [14]: Active
O=Cc1cn(-c2nc(-c3cc4cc(Br)ccc4oc3=O)cs2)nc1-c1ccc(Cl)cc1	230 (≈ 449 µM)	115 (≈ 224 µM)	0.0132	128 (≈ 249 µM)	170 (≈ 332 µM)	85	115 (≈ 224 µM)	172 (≈ 335 µM)	9.46	123 (≈ 240 µM)	185 (≈ 361 µM)	22.3	175 (≈ 341 µM)	120 (≈ 233 µM)	3.07	Active	118 (≈ 229 µM)	250 (≈ 488 µM)	Active	Active	growth inhibition (GI) [2]: Active; growth inhibition (GI) [9]: Active; growth inhibition (GI) [12]: Active; growth inhibition (GI) [14]: Active
O=Cc1cn(-c2nc(-c3cc4cc(Cl)ccc4oc3=O)cs2)nc1-c1ccc(Cl)cc1	250 (≈ 534 µM)	117 (≈ 251 µM)	0.0166	131 (≈ 279 µM)	165 (≈ 352 µM)	18.7	111 (≈ 237 µM)	240 (≈ 512 µM)	9.51	134 (≈ 286 µM)	265 (≈ 566 µM)	14.9	165 (≈ 352 µM)	112 (≈ 240 µM)	3.06	Active	126 (≈ 270 µM)	260 (≈ 555 µM)	Active	Active	growth inhibition (GI) [2]: Active; growth inhibition (GI) [9]: Active; growth inhibition (GI) [12]: Active; growth inhibition (GI) [14]: Active
